Screening data as filed in PubChem BioAssay.
The list is not random: actives were taken first. Their share in the collection is about 3.5%.
MrgX1 antagonist: blocks BAM8-22 activation of human MrgX1 receptor. AID 588676. hit rate 1.3% among 310,000. MRGX1-HEK293 calcium flux, Fluo-4, BAM8-22 antagonism; stronger effect = lower value. B-score at 10 µM. Q96LB2;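 active = calcium-response B-score plate-corrected more than 3 library SD below zero, starting fluorescence within 5 deviations, no agonist response on first addition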;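 note: peak minus trough fluorescence over baseline after final BAM8-22 challenge near maximal dose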
Target sequence (Q96LB2 whole entry, looked up): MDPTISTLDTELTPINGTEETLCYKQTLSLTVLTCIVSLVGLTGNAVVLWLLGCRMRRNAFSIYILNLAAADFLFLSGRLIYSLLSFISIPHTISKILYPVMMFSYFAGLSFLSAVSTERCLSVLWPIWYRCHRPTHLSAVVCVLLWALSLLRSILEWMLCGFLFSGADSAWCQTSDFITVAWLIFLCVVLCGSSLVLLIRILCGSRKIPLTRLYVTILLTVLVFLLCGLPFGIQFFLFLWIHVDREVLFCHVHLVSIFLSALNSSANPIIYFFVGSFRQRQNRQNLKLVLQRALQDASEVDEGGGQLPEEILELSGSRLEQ
MrgX1 agonist: human MrgX1 receptor agonism, primary screen. B-score at 10 µM. Q96LB2. AID 588627. hit rate 0.44% among 310,000. MrgX1-HEK293 cells, Fluo-4 calcium fluorescence, agonist mode; stronger effect = higher value;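 active = calcium response B-score plate-corrected fluorescence ratio at least 3 library SD, with starting fluorescence B-score inside 5 SD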
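Material: HEK293 cells stably expressing human MrgX1 receptor | Quantity: 15,000 cells per well | Times: Cells plated overnight, dye loaded 0.5 h 37 °C, 0.5 h room temperature | Measured by: Kinetic Fluo-4 NW fluorescence of intracellular calcium | Control set: Positive and negative controls per plate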
MrgX1 PAM: human MrgX1 positive allosteric modulation, primary screen; MrgX1-HEK293, Fluo-4 calcium flux, FDSS; stronger effect = higher value; B-score at 10 µM; Q96LB2; hit rate 0.63% among 310,000;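 active = plate-corrected calcium response at least 3 library SD above typical, normal starting fluorescence, not activating the receptor alone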;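 note: compound read alongside a low EC10 to EC30 dose of BAM8-22 agonist; peak minus trough fluorescence over baseline measured at the second addition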
RGS4 pot: potentiators or activators of RGS4. hit rate 0.92% among 310,000. B-score at 10 µM. HEK293 M3R/inducible RGS4, carbachol calcium flux Fluo4; stronger effect = lower value;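 active = B-score of the integrated calcium signal more than 4 SD below the library mean, with starting fluorescence not abnormally high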;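 note: negative B-score means reduced calcium response which marks RGS4 activation or potentiation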
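System: HEK293 FlpIn-TREx cells, stable M3R, doxycycline-inducible RGS4. Timing: overnight RGS4 induction, 30 min dye load 37 °C, 20 min compound RT. Also added: carbachol, ECmax concentration. Measured by: Fluo4 fluorescence kinetic imaging of calcium. Evaluation: integrated calcium ratio converted to B score.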
RGS4 inh: inhibitors of human RGS4. B-score at 10 µM. HEK293 M3R/RGS4 inducible, Fluo-4 calcium flux; stronger effect = higher value; triggered by carbachol at its EC20. hit rate 0.45% among 310,000. P49798;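 active = B-score, a plate-corrected calcium signal, over three deviations above library mean, with baseline fluorescence within five deviations of library mean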;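 note: RGS4 expression induced by doxycycline in cells with stable M3 receptor; B-score is computed from the integrated fluorescence ratio over baseline after carbachol; higher B-score means a larger calcium signal and so more RGS4 inhibition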
Target sequence (P49798 whole entry, looked up): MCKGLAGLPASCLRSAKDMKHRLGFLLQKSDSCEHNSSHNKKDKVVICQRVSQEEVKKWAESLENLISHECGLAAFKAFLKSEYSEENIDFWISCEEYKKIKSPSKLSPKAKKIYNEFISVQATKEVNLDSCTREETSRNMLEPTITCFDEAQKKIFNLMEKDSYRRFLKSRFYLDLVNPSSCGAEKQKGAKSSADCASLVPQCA
RGS4 block valid: RGS4 inhibitor validation; shares compounds with RGS4 inh; HEK293 M3R/RGS4, carbachol calcium Fluo-4 fluorescence; carbachol added at its EC20; 0 = buffer wells, 100 = carbachol control; calcium response, % at 10 µM; hit rate 65% among 1,700; AID 492999;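 active = duplicate-averaged calcium response above the buffer-only control mean plus 5 SD of those controls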;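 note: integrated fluorescence ratio F max minus min over baseline F0; higher response in RGS4-induced cells means RGS4 inhibition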
M3R Ca ctr: checks RGS4 inhibitor effects in non-induced HEK293 M3R cells; hit rate 20% among 1,900; carbachol calcium Fluo-4; submaximal (EC20) carbachol stimulus; buffer wells 0%, carbachol control wells 100%; activity (percent), % at 10 µM; shares compounds with RGS4 inh; AID 493000; call rule not given here;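 note: RGS4 induction absent so cells express M3R without RGS4; higher means more calcium signal and flags a non-specific hit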
M3R basal Ca ctr: second RGS4 inhibitor counter-screen in uninduced cells lacking carbachol; shares compounds with RGS4 inh; HEK293 M3R/RGS4 non-induced, Fluo-4 calcium, no carbachol; normalised: buffer wells 0%, carbachol wells 100%; calcium response (agonist-mode artifact), % at 10 µM; hit rate 22% among 1,900; AID 493001;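 active = duplicate-averaged calcium rise in uninduced cells above buffer wells' mean plus 5 SD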
Numbers stand for hits; i = inactive; nt = no result shown.

SMILES	MrgX1 antagonist	MrgX1 agonist	MrgX1 PAM	RGS4 pot	RGS4 inh	RGS4 block valid	M3R Ca ctr	M3R basal Ca ctr
CCOC(=O)C1=C(CSc2nc3c(cc2C#N)CCC3)OC(N)=C(C#N)C1c1ccccc1 (stereo not drawn)	i	i	i	i	i	nt	nt	nt
COc1cccc(C(=O)O/N=C(\N)Cc2ccc(Cl)cc2)c1	i	i	i	i	8.75	7.5%	i	i
Cc1ccn2c(=O)nc(SCC(=O)Nc3cc(C)on3)nc2c1	i	i	i	i	i	nt	nt	nt
CCC(=O)OCCNc1cc(Sc2nccn2C)c2nonc2c1[N+](=O)[O-]	i	i	i	i	i	nt	i	i
Cc1sc(/C=C2\C(=O)ON=C2c2ccccc2)cc1Br	i	i	i	i	i	nt	nt	nt
O=c1cc(N=Nc2ccc(Cl)cc2)[nH]c(=O)[nH]1	i	i	i	i	17	22%	i	i
CCN(CCO)c1nc(SC)nc2c1sc1nc(-c3ccco3)c3c(c12)CCC3	i	i	i	i	i	i	i	i
Cn1cccc1C(=O)OCC(=O)N1c2ccccc2NC(=O)C1(C)C	i	i	i	i	5.2	6.5%	i	i
COc1cc(/C=C2/S/C(=N/S(=O)(=O)c3ccccc3)NC2=O)c([N+](=O)[O-])cc1OC	i	i	i	i	5.9	38%	50%	i
CCc1ccc2c(CN3CCC(C(=O)OC)CC3)cc(=O)oc2c1	i	i	i	i	7.2	13%	i	i
COC(=O)CSC1=C(C#N)C(=O)NC(c2ccccc2)S1 (stereo not drawn)	i	i	i	i	5.1	47%	i	9.5%
O=c1c(O)c(-c2ccc(O)c(O)c2)oc2cc(O)cc(O)c12	i	i	8.8	i	5	34%	40%	i
Nc1nc(Nc2ccc(Cl)cc2)nc2ccccc12	i	i	i	i	22	i	i	i
CN1CCN(C(=O)C2CCCN(S(=O)(=O)c3ccc(Cl)cc3)C2)CC1 (stereo not drawn)	i	i	i	i	i	nt	nt	nt
CC1(C)CC(=O)C(C(C2=C(O)CC(C)(C)CC2=O)c2ccc(Br)s2)C(=O)C1 (stereo not drawn)	i	i	i	i	18.1	87.5%	i	74.0%
N#C/C(=C\c1ccc([N+](=O)[O-])o1)C(=O)Nc1ccc(F)cc1	i	i	i	i	7	20%	i	i
CC(=O)Nc1ccc(NC(=O)CC2Nc3cccc4cccc(c34)NC2=O)cc1 (stereo not drawn)	i	i	i	i	i	i	i	i
Cc1ccc(C2C(C#N)=C3N=C(N)c4ccccc4N3C3=C2C(=O)CCC3)cc1 (stereo not drawn)	i	i	i	i	i	nt	i	i
Cc1ccc(/C=C/C(=O)NCc2ccc3c(c2)OCO3)o1	i	i	i	i	5.59	10.0%	i	i
CCCCC1=CC2=C(c3ccco3)C(=O)C(C)(OC(=O)c3ccc(OC)cc3)C(=O)C2=CN1C1CCCCC1 (stereo not drawn)	i	i	i	i	i	i	i	i
CCN(CC)CC(C)(C)COC(=O)c1oc2ccccc2c1C	i	i	i	i	i	nt	nt	nt
COc1c(/C=C2\SC(=Nc3ccccc3Cl)NC2=O)cccc1[N+](=O)[O-]	i	i	i	i	8.5	34%	70%	i
Cc1ccc(C(C2=C(O)CC(C)(C)CC2=O)C2C(=O)CC(C)(C)CC2=O)s1 (stereo not drawn)	i	i	i	i	13.7	35.0%	44.0%	i
CC(=O)N1CC(=O)N=C1SCC(=O)Nc1nc(C)c(-c2ccccc2)s1	i	i	i	i	i	i	i	i
CC(=O)Nc1ccc2c(c1)CCCC2	i	i	i	i	i	nt	nt	nt
SMILES	MrgX1 antagonist	MrgX1 agonist	MrgX1 PAM	RGS4 pot	RGS4 inh	RGS4 block valid	M3R Ca ctr	M3R basal Ca ctr
CS(=O)(=O)N(Cc1ccc(Cl)cc1)c1ccc(C(=O)N/N=C/c2cc3ccccc3nc2Cl)cc1	i	i	i	i	i	nt	nt	nt
CCN(CC)S(=O)(=O)c1cc(C)c(C)cc1Br	i	i	i	i	i	nt	nt	nt
O=C(CN1C(=O)S/C(=C\C=C\c2ccccc2)C1=O)Nc1ccccc1C(=O)O	i	i	i	i	i	nt	nt	nt
O=C1NC(=Nc2ccccc2Cl)S/C1=C\c1cccc([N+](=O)[O-])c1O	i	i	i	i	i	i	i	i
CCOc1cc(/C=C\[N+](=O)[O-])ccc1OCC(=O)N1CCOCC1	i	i	i	i	28	43%	32%	12%
CCCN(CCC)C1=CC(=[N+]2CCCC2)CC(C)(C)C1	i	i	i	i	i	nt	nt	nt
COc1ccc2[nH]c(=O)c(CN(C3CCCCC3)C(c3nnnn3Cc3ccco3)C(C)C)cc2c1 (stereo not drawn)	-4.5	i	i	i	7.6	7.5%	i	24%
CCOC(=O)[C@@H]1[C@H]2COc3ccccc3[C@H]2N2C(=O)N(c3ccc(F)cc3)C(=O)[C@]12C	i	i	i	i	i	i	i	i
Cc1cc(NS(=O)(=O)c2ccc(Nc3nc(-c4ccc(O)cc4)cs3)cc2)no1	i	i	i	i	i	nt	i	i
Fc1ccc(-c2csc(Nc3ccccn3)n2)cc1	i	i	i	i	i	i	i	i
CC1(C)CC(=O)c2sc(NC(=O)CCS(=O)(=O)c3ccccc3)nc2C1	i	i	i	i	4.7	7.5%	i	i
COc1ccc(C)cc1NC(=O)C(=O)NCc1ccncc1	i	i	i	i	i	i	i	i
S=C(NCCc1ccccn1)Nc1ccc(Cl)c(Cl)c1	i	i	i	i	i	nt	nt	nt
COc1ccc(OC(C)C(=O)NC2CCCCCC2)cc1 (stereo not drawn)	i	i	i	i	i	nt	nt	nt
O=C(c1ccc(-c2cccc(C(F)(F)F)c2)o1)N1CCCC(C(F)(F)F)C1 (stereo not drawn)	i	i	i	i	i	nt	nt	nt
Cc1ccc(C(=O)CC(SCC(=O)O)c2ccc([N+](=O)[O-])cc2)cc1 (stereo not drawn)	i	i	i	i	6.29	11.0%	36.0%	i
O=C(NCCc1ccccc1)c1cc(S(=O)(=O)N2CCCC2)ccc1F	i	i	i	i	i	nt	nt	nt
CCC(c1nnnn1Cc1ccco1)N(Cc1cc2cc(C)cc(C)c2[nH]c1=O)CC1CCCO1 (stereo not drawn)	i	i	i	i	5.8	i	i	i
COc1ccc(-c2[nH]ncc2/C=N\NC(=O)c2cccs2)cc1OC	i	i	i	i	i	nt	nt	nt
COc1ccc(CCN=C(N)NS(=O)(=O)c2ccc(C)c(C)c2)cc1OC	i	i	i	i	i	nt	nt	nt
COc1ccc(C(c2nnnn2C2CCCC2)N2CCN(C(=O)c3ccco3)CC2)cc1OC (stereo not drawn)	i	i	i	i	i	nt	nt	nt
CCOC(=O)/C(C#N)=C/c1cn(CCC(=O)O)nc1-c1ccccc1	i	i	i	i	i	i	i	i
Cn1c(-c2ccccc2F)cc2onc(-c3ccccc3)c2c1=O	i	i	i	nt	nt	nt	nt	nt
CC/C(=N\NC(=O)CNC(=O)/C=C/c1ccc(OC)cc1)c1ccccc1	i	i	i	i	i	nt	nt	nt
